Measured values pooled from the literature.
Target: Serine/threonine-protein kinase ICK (CILK1, Homo sapiens, UniProt Q9UPZ9)
Residues used in one study (Q9UPZ9 1-632): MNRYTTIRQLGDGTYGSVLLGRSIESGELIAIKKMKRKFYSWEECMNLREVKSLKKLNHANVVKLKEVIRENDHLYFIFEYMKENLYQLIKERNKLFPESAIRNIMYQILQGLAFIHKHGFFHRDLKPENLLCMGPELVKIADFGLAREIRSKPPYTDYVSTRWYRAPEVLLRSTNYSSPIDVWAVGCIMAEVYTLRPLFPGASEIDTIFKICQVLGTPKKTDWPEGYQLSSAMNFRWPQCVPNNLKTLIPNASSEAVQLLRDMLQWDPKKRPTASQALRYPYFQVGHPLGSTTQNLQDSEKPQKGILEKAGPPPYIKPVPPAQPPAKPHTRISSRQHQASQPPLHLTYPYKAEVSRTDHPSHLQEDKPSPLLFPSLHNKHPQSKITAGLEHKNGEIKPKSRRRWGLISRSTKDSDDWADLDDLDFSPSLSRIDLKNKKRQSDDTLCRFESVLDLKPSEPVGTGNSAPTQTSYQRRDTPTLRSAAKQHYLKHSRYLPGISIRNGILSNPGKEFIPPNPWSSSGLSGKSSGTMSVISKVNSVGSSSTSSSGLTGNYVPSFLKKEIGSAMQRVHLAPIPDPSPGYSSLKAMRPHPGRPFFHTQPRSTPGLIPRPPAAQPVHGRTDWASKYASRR

Compound | read-out | mode | technique | tested at | endpoint | value
Cc1ccc(C(=O)Nc2ccc(CN3CCN(C)CC3)c(C(F)(F)F)c2)cc1C#Cc1cnc2cccnn12 | enzyme activity |  |  | 23.5 nM | remaining activity | 96%
CN1CC(Oc2cnc(C#N)cc2-c2ccn3nc(NC(=O)C4CC4)cc3c2)C1 | enzyme activity | inhibitor |  | 1 µM | inhibition | -20%
Cc1sc(C(=O)NC2COC2)cc1-n1cc(NC(=O)Nc2c(F)cccc2Cl)cn1 | enzyme activity | inhibitor |  | 10 µM | remaining activity | 100%
Cc1ccc(C(=O)NCc2ccsc2)cc1C#Cc1cn(C(C)C)c2ncnc(N)c12 | enzyme activity | inhibitor |  | 1 µM | activity vs control | 103%
CO[C@@H](C)c1c(Nc2ccc([C@H](N(C)C(=O)C3CCS(=O)(=O)CC3)C(F)(F)F)cc2)cnc2cc(Cl)nn12 | cell-free assay |  | competition with immobilised ligand | 1 µM | remaining binding | 70%
Nc1ncnc2occ(-c3ccc(NC(=O)Nc4cc(C(F)(F)F)ccc4F)cc3)c12 | cell-free assay |  |  | 20 µM | remaining signal | 12%
CC(C)(O)[C@H]1CC[C@H](Nc2ccc3ncc(-c4cccc(C(F)(F)F)c4)n3n2)CC1 | enzyme activity | inhibitor |  | 1 µM | remaining activity | 86%
O=C1NC(c2ccccn2)Sc2ccccc21 (stereo not drawn) | cell-free assay |  | competition with immobilised ligand | 1 µM | remaining binding | 86%
O=C(Nc1cnn(-c2csc(C(=O)NC3COC3)c2)c1)Nc1c(F)cccc1Cl | enzyme activity | inhibitor |  | 5 µM | remaining activity | 96.6%
